For assay [1], the target named is Cannabinoid receptor 1 (Homo sapiens) (UniProt P21554). The assay is described as follows: Antagonist activity at CB1 receptor expressed in HEK293 cells assessed as blockade of Hu210-mediated decrease in secreted alkaline phosphatase activity at 1 uM after 6 hrs relative to control. Type of assay: functional, cell-based. In short, it runs like this:
(§1)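 HEK-293 cells transiently co-transfected with pCRE-SeAP and a Flag-tagged receptor, 30,000 cells/well on poly-L-lysine. They were serum-starved 16–18 h, then exposed 6 h in serum-free medium to 10 μM forskolin (omitted for β2) plus the receptor agonist (100 nM), with or without peptide (1 μM). Heat-treated supernatant SeAP was read by CSPD chemiluminescence. Mean ± SEM, n = 6.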

The target is the same in assay [2]. The assay is described as follows: Antagonist activity at flag tagged recombinant CB1 receptor expressed in HEK293 cells assessed as blockade of Hu210-induced increase in phospho ERK1/2 level. The assay is classed as functional, cell-based. In short, it runs like this:
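HEK-293 cells expressing Flag-tagged CB1 (2 × 10⁶ cells/well) were stimulated for 5 min with 100 nM Hu-210, with or without 10 μM antagonist. Phospho-ERK1/2 was quantified relative to untreated cells (100%). Mean ± SE of triplicate experiments.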

For assay [3], the target named is T1, Type-2 angiotensin II receptor (Homo sapiens) (UniProt P50052).
T1 sequence (whole entry): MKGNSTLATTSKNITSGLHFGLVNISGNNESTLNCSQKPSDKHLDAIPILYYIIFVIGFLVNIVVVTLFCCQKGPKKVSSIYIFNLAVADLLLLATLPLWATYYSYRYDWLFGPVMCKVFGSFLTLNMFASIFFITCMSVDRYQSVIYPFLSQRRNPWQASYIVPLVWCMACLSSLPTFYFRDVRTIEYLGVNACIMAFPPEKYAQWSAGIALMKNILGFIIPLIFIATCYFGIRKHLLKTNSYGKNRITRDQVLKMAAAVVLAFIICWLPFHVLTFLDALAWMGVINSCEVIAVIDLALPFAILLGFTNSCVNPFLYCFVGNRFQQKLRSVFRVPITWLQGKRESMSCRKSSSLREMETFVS
Nature of the assay: Antagonist activity at AT2 angiotensin receptor expressed in SKNSH cells at 100 nM by ELISA. The assay is classed as functional, cell-based. On the set-up: scale not given: the % may be the effect or the level left. In general terms: In an ELISA, binding on a coated surface is turned into a signal by an enzyme label.

The subject of assay [4] is Rattus norvegicus. The assay is described as follows: Antihyperalgesic effects in Wistar rat assessed as reduction of carrageenan-induced paw pressure at 0.5 ug/kg, intrathecal after 3 hrs. The assay is classed as functional, organism-based. In short, it runs like this: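 Male Wistar rats (200 g) received carrageenan 200 μg/paw intraplantar in saline into the right hind paw. Peptide was given at the same time: intraplantar 10 μg/paw, intrathecal 0.5 or 5 μg/kg, or oral 50 or 100 μg/kg; saline-treated rats served as controls. Paw-pressure withdrawal threshold (force ramp 16 g/s) was read at 0 and 3 h. n = 6–8.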
A general note: Carrageenan injected into the paw causes an acute inflammation.

Assay [5] has as its target T2, Alpha-2A adrenergic receptor (Homo sapiens) (UniProt P08913).
T2 sequence (whole entry): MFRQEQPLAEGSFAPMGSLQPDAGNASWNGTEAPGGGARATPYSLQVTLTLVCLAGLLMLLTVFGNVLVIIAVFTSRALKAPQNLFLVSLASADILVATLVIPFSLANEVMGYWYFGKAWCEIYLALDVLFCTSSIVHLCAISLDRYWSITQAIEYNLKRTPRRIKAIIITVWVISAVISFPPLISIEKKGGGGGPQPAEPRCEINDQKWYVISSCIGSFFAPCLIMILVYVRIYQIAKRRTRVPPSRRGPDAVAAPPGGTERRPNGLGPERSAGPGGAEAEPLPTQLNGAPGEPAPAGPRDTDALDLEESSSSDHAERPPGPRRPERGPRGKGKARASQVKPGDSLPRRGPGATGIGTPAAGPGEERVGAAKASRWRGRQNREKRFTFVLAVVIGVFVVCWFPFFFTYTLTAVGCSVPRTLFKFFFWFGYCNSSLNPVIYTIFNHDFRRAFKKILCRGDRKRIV
Nature of the assay: Antagonist activity at alpha2A adrenergic receptor expressed in HEK293 cells assessed as blockade of clonidine-mediated decrease in secreted alkaline phosphatase activity at 1 uM after 6 hrs relative to control. Type of assay: functional, cell-based. In short, it runs like this:
as §1

Assay [6] has as its target Cannabinoid receptor 2 (Homo sapiens) (UniProt P34972). The assay is described as follows: Antagonist activity at CB2 receptor expressed in Neuro 2A cells assessed as blockade of Hu210-mediated increase in number of neurite outgrowth at 10 uM after 16 hrs. The assay is classed as functional, cell-based. In short, it runs like this:
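Neuro 2A cells transfected with Flag-tagged CB1 or CB2 were exposed 16 h in 0.1% FBS medium to 100 nM Hu-210 with or without 10 μM peptide. The percentage of cells extending neurites was scored and normalized to untreated cells (100%). Mean ± SE of triplicate experiments.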

In assay [7] the target is T3, Type-1 angiotensin II receptor (Homo sapiens) (UniProt P30556).
T3 sequence (whole entry): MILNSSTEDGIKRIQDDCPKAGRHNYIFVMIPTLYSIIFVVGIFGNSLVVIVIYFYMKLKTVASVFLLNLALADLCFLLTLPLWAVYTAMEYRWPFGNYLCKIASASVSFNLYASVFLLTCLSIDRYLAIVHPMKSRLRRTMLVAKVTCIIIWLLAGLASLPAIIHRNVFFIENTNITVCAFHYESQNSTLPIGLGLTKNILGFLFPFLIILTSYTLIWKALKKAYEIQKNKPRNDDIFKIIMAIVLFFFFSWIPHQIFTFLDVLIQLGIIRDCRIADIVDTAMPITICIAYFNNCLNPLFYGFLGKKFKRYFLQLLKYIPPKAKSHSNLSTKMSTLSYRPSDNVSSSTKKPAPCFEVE
Nature of the assay: Antagonist activity at AT1 angiotensin receptor expressed in SKNSH cells assessed as blockade of angiotensin 2-induced increase in antibody recognition at 100 nM by ELISA relative to control. Type of assay: functional, cell-based. On the set-up: scale not given: the % may be the effect or the level left.

Assay [8] deals with T4, Cannabinoid receptor 2 (Rattus norvegicus) (UniProt Q9QZN9).
T4 sequence (whole entry): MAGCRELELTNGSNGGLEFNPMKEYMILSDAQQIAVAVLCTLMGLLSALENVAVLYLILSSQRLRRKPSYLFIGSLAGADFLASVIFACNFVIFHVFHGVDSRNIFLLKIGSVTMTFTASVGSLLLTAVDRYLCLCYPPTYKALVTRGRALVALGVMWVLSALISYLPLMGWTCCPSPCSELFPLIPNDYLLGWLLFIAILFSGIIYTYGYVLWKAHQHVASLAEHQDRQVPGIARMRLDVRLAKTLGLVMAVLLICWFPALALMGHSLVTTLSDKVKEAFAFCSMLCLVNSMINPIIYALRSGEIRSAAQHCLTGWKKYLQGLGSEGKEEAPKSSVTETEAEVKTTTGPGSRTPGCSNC
The assay is described as follows: Antagonist activity at Long-Evans rat spleen CB2 receptor assessed as blockade of Hu210-mediated decrease in adenylate cyclase activity. The assay is classed as functional, tissue-based. The gist of the method: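 Membranes (10 μg) came from striatum (CB1) or spleen (CB2). They were tested in GTPγS-binding or adenylyl cyclase assays with Hu-210 and test ligand (0–1 μM), or with Hu-210 curves with or without 10 μM peptide; a 1 μM single-point combination was also used. Mean ± SE of triplicates.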

Assay [9] concerns the target Beta-2 adrenergic receptor (Homo sapiens) (UniProt P07550). Nature of the assay: Antagonist activity at beta2 adrenergic receptor expressed in SKNSH cells assessed as blockade of isoproterenol-induced increase in antibody recognition at 100 nM by ELISA relative to control. The assay is classed as functional, cell-based. The arrangement: scale not given: the % may be the effect or the level left.

Assay [10] addresses Cannabinoid receptor 1 (Homo sapiens) (UniProt P21554). The assay is described as follows: Antagonist activity at CB1 receptor expressed in SKNSH cells assessed as blockade of Hu210-induced increase in antibody recognition at 100 nM by ELISA relative to control. Type of assay: functional, cell-based. On the set-up: scale not given: the % may be the effect or the level left.

The source made the active and inactive calls.

Cannabinoid receptor 1 (Homo sapiens), sequence (P21554 whole entry): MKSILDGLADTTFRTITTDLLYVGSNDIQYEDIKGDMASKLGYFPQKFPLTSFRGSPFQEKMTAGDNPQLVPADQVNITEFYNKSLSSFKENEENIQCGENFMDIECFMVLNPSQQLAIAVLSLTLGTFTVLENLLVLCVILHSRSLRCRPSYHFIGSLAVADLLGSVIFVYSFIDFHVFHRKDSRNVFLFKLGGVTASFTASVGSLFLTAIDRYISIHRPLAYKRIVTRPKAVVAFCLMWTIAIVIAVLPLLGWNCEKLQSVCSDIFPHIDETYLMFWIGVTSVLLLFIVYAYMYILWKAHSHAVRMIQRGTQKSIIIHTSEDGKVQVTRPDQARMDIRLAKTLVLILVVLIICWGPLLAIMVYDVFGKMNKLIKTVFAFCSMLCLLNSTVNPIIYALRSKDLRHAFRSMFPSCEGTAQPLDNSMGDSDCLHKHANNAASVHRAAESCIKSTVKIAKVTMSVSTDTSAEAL
Beta-2 adrenergic receptor (Homo sapiens), sequence (P07550 whole entry, looked up): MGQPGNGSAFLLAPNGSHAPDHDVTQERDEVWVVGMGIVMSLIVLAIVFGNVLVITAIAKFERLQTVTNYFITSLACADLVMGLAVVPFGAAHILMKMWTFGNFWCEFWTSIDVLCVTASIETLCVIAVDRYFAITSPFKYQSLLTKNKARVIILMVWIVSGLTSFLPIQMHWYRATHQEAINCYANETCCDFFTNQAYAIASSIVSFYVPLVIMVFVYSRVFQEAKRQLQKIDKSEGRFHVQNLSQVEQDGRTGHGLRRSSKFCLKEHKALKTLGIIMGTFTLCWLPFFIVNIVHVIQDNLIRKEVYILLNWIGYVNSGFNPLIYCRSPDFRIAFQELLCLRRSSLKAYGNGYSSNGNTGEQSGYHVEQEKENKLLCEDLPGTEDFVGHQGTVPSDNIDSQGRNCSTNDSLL
Cannabinoid receptor 2 (Homo sapiens), sequence (P34972 whole entry): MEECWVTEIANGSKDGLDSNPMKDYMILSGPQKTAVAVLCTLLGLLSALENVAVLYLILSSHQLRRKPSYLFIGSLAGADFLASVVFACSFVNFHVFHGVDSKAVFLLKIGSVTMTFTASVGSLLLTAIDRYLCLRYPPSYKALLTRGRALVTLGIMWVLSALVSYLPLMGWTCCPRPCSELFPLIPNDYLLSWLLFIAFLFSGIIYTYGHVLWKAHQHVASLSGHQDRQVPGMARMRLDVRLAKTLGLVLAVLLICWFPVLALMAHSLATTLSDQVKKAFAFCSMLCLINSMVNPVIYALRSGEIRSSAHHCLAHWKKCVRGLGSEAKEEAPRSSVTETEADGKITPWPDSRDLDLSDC

As to `CC(C)C[C@H](NC(=O)[C@H](Cc1ccccc1)NC(=O)[C@H](CCCCN)NC(=O)[C@H](Cc1ccccc1)NC(=O)[C@H](CC(N)=O)NC(=O)[C@@H](NC(=O)[C@@H]1CCCN1)C(C)C)C(=O)N[C@@H](CO)C(=O)N[C@@H](Cc1cnc[nH]1)C(=O)O` [HEMOPRESSIN], the Activity worked out at 1.07 in assay [1]; 100% in assay [3]; 0.53 in assay [5]; 140% in [7]; 157% in assay [9]; 102% in [10]. Moreover, the outcome in assay [2] and in assay [4] was Active. In addition, the result in assay [6] and in assay [8] was inactive.
